From ChEMBL document CHEMBL4825730, “Discovery of a First-in-Class Inhibitor of the PRMT5-Substrate Adaptor Interaction” (J Med Chem, 2021)
≈ marks a conversion by molar mass, not a printed value. Calls of active or inactive are those of the source. The calls are words filed in the database; no cut-off is given here.

Assays:
[1] = biological target: PRMT5/MEP50 complex (Homo sapiens, UniProt O14744); test: Displacement of fluorophore-labeled RIOK1 from human PRMT5/WDR77 hetero octameric complex expressed in Sf9 cells by competition fluorescence polarization (FP) assay
[2] = Stability in mouse plasma assessed as compound remaining relative to control; assay type: ADME, cell-free
[3] = Stability in human plasma assessed as compound remaining relative to control; assay type: ADME, cell-free
[4] = Solubility in PBS buffer; assay type: physicochemical
[5] = biological target: T1, Protein arginine N-methyltransferase 5 (Homo sapiens, UniProt O14744); test: Covalent inhibition of human PRMT5 assessed as Kinact/Ki ratio by LC-MS analysis
[6] = biological target: T1, Protein arginine N-methyltransferase 5; test: Covalent inhibition of human PRMT5 assessed as initial binding constant by LC-MS analysis
[7] = biological target: T1, Protein arginine N-methyltransferase 5; test: Covalent inhibition of human PRMT5 assessed maximum potential inactivation rate by LC-MS analysis
[8] = system: Protein arginine N-methyltransferase 5 (Homo sapiens), O14744 [C278A]; test: Binding affinity to human PRMT5 C278A mutant assessed as increase in protein mass by deconvoluted mass spectra analysis
Method in brief: (§1)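 Purified untagged PRMT5:WDR77 (Sf9 co-expressed) exchanged into 10 mM HEPES 7.4, 150 mM NaCl, 1 mM TCEP. Protein diluted to 10 μM; 10 μL protein plus 1 μL compound (0.5 mM stock in DMSO) or DMSO in 90 μL buffer, 4 h at RT. Intact mass by LC-ToF on C4 column at 80 °C, positive ESI, spectra deconvoluted by MaxEnt1.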

[9] = Displacement of fluorophore-labeled RIOK1 from human PRMT5 C278A mutant/WDR77 hetero octameric complex expressed in Sf9 cells by competition fluorescence polarization (FP) assay
Method in brief: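 Competition FP with Sf9-expressed untagged PRMT5:WDR77 (WT or C278A) at 200 nM protomer and 10 nM fluorophore-labeled RIOK1 PBM peptide probe. […] Incubated at RT, read at 40 min, 8-point dose range, triplicate. Normalized to DMSO (100) and unlabeled peptide control at 20 μM (0).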

[10] = biological target: T1, Protein arginine N-methyltransferase 5; test: Binding affinity to human wild type PRMT5 assessed as increase in protein mass by deconvoluted mass spectra analysis; method in brief: as §1
[11] = biological target: Methylosome protein WDR77 (Homo sapiens) (UniProt Q9BQA1); test: Binding affinity to human wild type WDR77 assessed as increase in protein mass by deconvoluted mass spectra analysis; method in brief: as §1
[12] = biological target: PRMT5/MEP50 complex (Homo sapiens) (UniProt O14744+Q9BQA1); test: Displacement of full-length pICIn protein from human PRMT5/WDR77 hetero octameric complex at 2 uM pretreated by SPR competition assay
[13] = Disruption of human N-terminal SmBiT peptide-tagged PRMT5/N-terminal LgBiT tagged RIOK1 complex expressed in intact HEK293T cells measured after 40 mins by NanoBiT assay; assay type: cell-based; conditions: HEK-293T

T1 sequence (O14744 whole entry): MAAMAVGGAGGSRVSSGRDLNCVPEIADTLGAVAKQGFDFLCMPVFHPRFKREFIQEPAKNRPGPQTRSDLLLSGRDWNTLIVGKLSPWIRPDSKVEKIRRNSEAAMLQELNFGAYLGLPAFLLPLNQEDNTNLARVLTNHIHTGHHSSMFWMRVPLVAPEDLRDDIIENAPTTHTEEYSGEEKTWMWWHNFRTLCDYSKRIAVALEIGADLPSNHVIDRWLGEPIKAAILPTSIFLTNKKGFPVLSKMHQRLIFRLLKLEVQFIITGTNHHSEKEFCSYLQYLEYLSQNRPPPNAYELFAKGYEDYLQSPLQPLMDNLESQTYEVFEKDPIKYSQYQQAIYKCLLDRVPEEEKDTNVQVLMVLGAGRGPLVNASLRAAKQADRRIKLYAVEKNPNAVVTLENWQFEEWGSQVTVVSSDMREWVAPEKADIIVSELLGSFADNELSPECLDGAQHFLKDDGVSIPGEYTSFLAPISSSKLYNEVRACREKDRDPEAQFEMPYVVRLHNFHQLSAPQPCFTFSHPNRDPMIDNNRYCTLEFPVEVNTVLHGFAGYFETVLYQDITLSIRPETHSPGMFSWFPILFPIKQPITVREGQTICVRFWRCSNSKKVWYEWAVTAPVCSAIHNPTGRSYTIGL
Chain of PRMT5/MEP50 complex (O14744 whole entry): as above
Chain of PRMT5/MEP50 complex (Q9BQA1 whole entry, further chain): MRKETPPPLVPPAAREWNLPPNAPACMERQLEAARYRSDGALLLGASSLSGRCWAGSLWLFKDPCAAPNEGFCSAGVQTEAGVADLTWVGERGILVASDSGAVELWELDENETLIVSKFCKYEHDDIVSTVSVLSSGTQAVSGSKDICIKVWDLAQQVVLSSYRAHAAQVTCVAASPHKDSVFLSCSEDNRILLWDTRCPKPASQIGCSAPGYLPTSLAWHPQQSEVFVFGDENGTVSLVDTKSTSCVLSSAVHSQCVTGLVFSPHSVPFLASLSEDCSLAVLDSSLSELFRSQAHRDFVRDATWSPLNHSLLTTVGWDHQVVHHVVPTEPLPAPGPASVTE
Chain of Methylosome protein WDR77 (Homo sapiens) (Q9BQA1 whole entry): as the sequence (Q9BQA1 whole entry, further chain) above
Chain of Protein arginine N-methyltransferase 5 (Homo sapiens), O14744 [C278A] (O14744 whole entry C278A): as the sequence (O14744 whole entry) above, with C278A counted along it

| Structure (SMILES) | IC50 [1] | Stabilty [2] | Stabilty [3] | solubility [4] | further results |
| --- | --- | --- | --- | --- | --- |
| Cc1ncc(NC(=O)Cn2ncc(Cl)c(Cl)c2=O)cc1S(=O)(=O)N1CCCN(C)CC1 | > 200 µM | 3% | 70% | 96 µM (≈ 47 µg/mL) |  |
| Cc1ccc(NC(=O)[C@@H](C)n2ncc(Cl)c(Cl)c2=O)cc1S(=O)(=O)NCCc1ccccn1 | 55.4 µM | 97% | 95% | 70 µM (≈ 35.7 µg/mL) | Ratio [5]: 226 M⁻¹ s⁻¹; Ki [6]: 78 µM; Kinact [7]: 1.05 min⁻¹ |
| O=C(Cn1ncc(Cl)c(Cl)c1=O)Nc1cccc(S(=O)(=O)NCCc2ccccn2)c1 | 19.2 µM |  |  | 19 µM (≈ 9.16 µg/mL) |  |
| Cc1ccc(NC(=O)Cn2ncc(F)c(Cl)c2=O)cc1S(=O)(=O)NCCc1ccccn1 | 0.37 µM |  |  |  |  |
| Cc1ccc(NC(=O)Cn2ncc(F)c(C)c2=O)cc1S(=O)(=O)NCCc1ccccn1 | 72.1 µM |  |  |  |  |
| Cc1ccc(NC(=O)Cn2ncc(F)cc2=O)cc1S(=O)(=O)NCCc1ccccn1 | 35.6 µM |  |  |  | Ki [6]: 58 µM |
| Cc1cc(NC(=O)Cn2ncc(Cl)c(Cl)c2=O)cc(S(=O)(=O)NCCc2ccccn2)c1C | 2.5 µM |  |  | 3.7 µM (≈ 1.89 µg/mL) |  |
| Cc1ccc(NC(=O)[C@H](C)n2ncc(Cl)c(Cl)c2=O)cc1S(=O)(=O)NCCc1ccccn1 | 0.3 µM | 92% | 92% | 64 µM (≈ 32.7 µg/mL) | Ratio [5]: 14600 M⁻¹ s⁻¹; Ki [6]: 2 µM; Kinact [7]: 1.95 min⁻¹ |
| CCc1ccc(NC(=O)Cn2ncc(Cl)c(Cl)c2=O)cc1S(=O)(=O)NCCc1ccccn1 | 4.2 µM |  |  | 12 µM (≈ 6.12 µg/mL) |  |
| Nc1nc2cc(CC[C@H]3C[C@@H](n4ccc5c(N)ncnc54)[C@H](O)[C@@H]3O)ccc2cc1Br [ONAMETOSTAT] |  |  |  | 7 µM (≈ 3.38 µg/mL) |  |
| Cc1ccc(NC(=O)Cn2ncc(Cl)cc2=O)cc1S(=O)(=O)NCCc1ccccn1 | 72.9 µM |  |  |  | Ki [6]: 36 µM |
| Cc1ccc(N(C)C(=O)Cn2ncc(Cl)c(Cl)c2=O)cc1S(=O)(=O)NCCc1ccccn1 | > 200 µM | 86% | 89% | 86 µM (≈ 43.9 µg/mL) |  |
| Cc1cnc(NC(=O)Cn2ncc(Cl)c(Cl)c2=O)cc1S(=O)(=O)N(C)C |  |  |  | 7.6 µM (≈ 3.19 µg/mL) |  |
| Cc1ccc(NC(=O)Cn2ncc(Cl)c(Cl)c2=O)nc1S(=O)(=O)NCCc1ccccn1 | 4.5 µM | 75% | 96% | 5 µM (≈ 2.49 µg/mL) |  |
| Cc1ccc(NC(=O)Cn2ncc(Cl)c(Cl)c2=O)cc1S(=O)(=O)NCCc1ccccn1 | 2.2 µM |  |  |  | Activity [8]: inactive; IC50 [9]: > 100 µM; Activity [10]: Active; Ki [6]: 8 µM; Activity [11]: inactive; Activity [12]: Active |
| Cc1ccc(NC(=O)C(C)n2ncc(Cl)c(C)c2=O)cc1S(=O)(=O)NCCc1ccccn1 (racemic) | > 200 µM |  |  |  |  |
| Cc1ccc(N(C)C(=O)[C@H](C)n2ncc(Cl)cc2=O)cc1S(=O)(=O)NCCc1ccccn1 | > 200 µM |  |  | 114 µM (≈ 55.9 µg/mL) |  |
| COc1ccc(NC(=O)Cn2ncc(Cl)c(Cl)c2=O)cc1S(=O)(=O)NCCc1ccccn1 | 23.3 µM |  |  | 96 µM (≈ 49.2 µg/mL) |  |
| Cc1ccc(NC(=O)Cn2ncc(Cl)c(Cl)c2=O)cc1S(=O)(=O)N(C)C | 14.1 µM |  |  |  |  |
| O=C(NC[C@H](O)CN1CCc2ccccc2C1)c1cc(NC2COC2)ncn1 |  |  |  | 101 µM (≈ 38.7 µg/mL) |  |
| Cc1ccc(NC(=O)Cn2ncc(Cl)c(Cl)c2=O)cc1S(=O)(=O)N1CCCCC1 | 12.7 µM |  |  | 0.8 µM (≈ 0.367 µg/mL) |  |
| Cc1ccc(NC(=O)Cn2nccc(Cl)c2=O)cc1S(=O)(=O)NCCc1ccccn1 | > 200 µM |  |  |  | IC50 [13]: > 100 µM |
| Cc1ccc(NC(=O)Cn2ncc(Cl)c(Cl)c2=O)cc1S(=O)(=O)N1CCN(C)CC1 | 10.1 µM | 0% | 72% | 89 µM (≈ 42.2 µg/mL) |  |
| Cc1cc(C)c(S(=O)(=O)NCCc2ccccn2)cc1NC(=O)Cn1ncc(Cl)c(Cl)c1=O | 6.1 µM |  |  | 14 µM (≈ 7.15 µg/mL) |  |
| CN(C)S(=O)(=O)N1CCCC(NC(=O)Cn2ncc(Cl)c(Cl)c2=O)C1 (stereo not given) | > 200 µM |  |  | 98 µM (≈ 40.4 µg/mL) |  |
| Cc1ccc(NC(=O)Cn2ncc(Cl)c(Cl)c2=O)c(C)c1S(=O)(=O)NCCc1ccccn1 | 39 µM |  |  | 7.8 µM (≈ 3.98 µg/mL) |  |
| Cc1ccc(NC(=O)Cn2ncc(Cl)c(Cl)c2=O)cc1S(=O)(=O)NCCc1cccnc1 | 4.6 µM | 21% | 100% | 88 µM (≈ 43.7 µg/mL) |  |
| Cc1ccc(NC(=O)Cn2ncc(Cl)c(Cl)c2=O)cc1S(=O)(=O)N1CCCN(C)CC1 | 5.4 µM | 0% | 84% | 98 µM (≈ 47.9 µg/mL) |  |
| Cc1ccc(NC(=O)Cn2ncc(Cl)c(Cl)c2=O)cc1S(=O)(=O)NCCc1ccncc1 | 2.5 µM | 2% | 92% | 93 µM (≈ 46.2 µg/mL) |  |
